Experimental data gathered from unrelated publications.
Compare with care: the assays were run in different laboratories.
Target: Mitogen-activated protein kinase kinase kinase kinase 1 (MAP4K1, Homo sapiens, UniProt Q92918)

Compound	assay	conditions	quantity	result
CO[C@@H]1[C@H](N(C)C(=O)c2ccccc2)C[C@H]2O[C@]1(C)n1c3ccccc3c3c4c(c5c6ccccc6n2c5c31)C(=O)NC4	enzyme activity, inhibitor	1 µM	inhibition	80%
CCCCC(=O)Nc1ccc(-c2ccc3ncn(CCC)c(=O)c3c2)cn1	binding, competition with immobilised ligand	0.5 µM	remaining binding	100%
C=CC(=O)N1CCC[C@@H](n2nc(-c3ccc(Oc4ccccc4)cc3)c3c(N)ncnc32)C1	enzyme activity, inhibitor	1 µM	inhibition	10%
CC(C)S(=O)(=O)c1ccc2nccc(Nc3ccc4sc(C5CCCC5)nc4c3)c2c1	enzyme activity, inhibitor	1 µM	activity vs control	102%
C[C@H]1CC[C@H](n2c3cnccc3c3cnc(Nc4ccc5c(n4)CCN(C(=O)CO)C5)nc32)CC1	binding, competition with immobilised ligand	1 µM	remaining binding	66%
COc1ccc2oc(-c3ccc4nc(N)oc4c3)c/c(=N\c3ccccc3NC(=O)CCN)c2c1	binding	1 µM	remaining binding	109%
C#Cc1cc(-c2cc(Nc3nc(N[C@@H](C)c4ccc(F)cn4)ncc3Cl)n[nH]2)ccc1C=O	enzyme activity, inhibitor	0.2 µM	inhibition	47.8%
CN1CCN(C(=O)c2ccc(NC(=O)Nc3ccc(N(C)c4ccnc(Nc5ccc(CS(C)(=O)=O)cc5)n4)cc3)cc2)CC1	binding, competition with immobilised ligand	1 µM	remaining binding	2.6%
